The structures appear in SMILES notation.

By IC50 is commonly meant the concentration that gives 50% inhibition.

Data set [1] relates to MCF-7 cells (human breast carcinoma). Put plainly: In vitro antiproliferative assay. It is filed as cell-based. Particulars: for IC50: Homo sapiens, MCF7, 72 h, read-out: IC50 ± SD.
For data set [2], the system named is MCF-10A normal human mammary gland epithelial cells. Put plainly: cells. The note with it: for IC50: Homo sapiens, MCF-10A, 72 h, read-out: IC50 ± SD; for cytotoxic activity against MCF-10A, times lower than against cancer cell lines: MCF-10A vs MCF-7, JURKAT, HT-29, Hep-G2, HeLa, Du-145, DAUDI; for cytotoxic activity against MCF-10A, times lower than against cancer cells: MCF-10A vs MV4-11 (cancer cell lines). Format: cell-based.

In data set [3] the test system is MV-4-11 cells (biphenotypic B myelomonocytic leukemia). Put plainly: In vitro antiproliferative assay. It is filed as cell-based, human. The note with it: for IC50: Homo sapiens, MV4-11, 72 h, read-out: IC50 ± SD.
Data set [4] relates to HT-29 cells (human colon adenocarcinoma). Put plainly: In vitro antiproliferative assay. Particulars: for IC50: Homo sapiens, HT-29, 72 h, read-out: IC50 ± SD. It is filed as cell-based.
Data set [5] relates to HeLa cells (human cervical carcinoma). Put plainly: In vitro antiproliferative assay. It is filed as cell-based. Particulars: for IC50: Homo sapiens, 72 h, read-out: IC50 ± SD.
The test system of data set [6] is human cancer cell lines (MV-4-11, MCF-7, JURKAT, HT-29, Hep-G2, HeLa, Du-145, DAUDI). Put plainly: In vitro antiproliferative assay, summary over several cancer cell lines. Format: cell-based. The note with it: read-out: IC50 values in relation to other cell lines.
For data set [7], the system named is Hep-G2 cells (human hepatocellular carcinoma). As to the kind of experiment: In vitro antiproliferative assay. Format: cell-based. Particulars: for IC50: Homo sapiens, HepG2, 72 h, read-out: IC50 ± SD.
Data set [8] has as its system JURKAT cells (human leukemic T-cell lymphoblast). Put plainly: In vitro antiproliferative assay. Format: cell-based. Particulars: for IC50: Homo sapiens, Jurkat, 72 h, read-out: IC50 ± SD.
In data set [9] the test system is Du-145 cells (human prostate carcinoma). Put plainly: In vitro antiproliferative assay. Particulars: for IC50: Homo sapiens, DU-145, 72 h, read-out: IC50 ± SD. Format: cell-based.
The nature of data set [10]: Determination of lipophilicity by RP UPLC. It is filed as physicochemical. The note with it: for -S (slope of the regression curve): log k = log kw + SΦ; for log kw (capacity factor of the analyte in pure water): Kinetex C18, methanol 0.65-0.95 v/v, 25 °C. In short, it runs like this:
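Kinetex C18 column (150 × 4.6 mm, 2.6 µm) on a UPLC with UV detection at 254 nm. Test compound was dissolved in methanol at 10 µg/ml. Isocratic methanol fractions ran at 0.5 ml/min and 25 °C. Dead time was taken from uracil. log k was regressed linearly on methanol fraction Φ (Soczewiński–Wachtmeister), giving log kw as the intercept and S as the slope.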

Data set [11] deals with DAUDI cells (Burkitt lymphoma). Put plainly: In vitro antiproliferative assay. It is filed as cell-based, human. Particulars: for IC50: Homo sapiens, Daudi, 72 h, read-out: IC50 ± SD.

As to `Cc1ccc([N+]2=NN(CCCl)CC2)cc1.[Cl-]` [2c, 1-(2-Chloroethyl)-3-p-tolyl-4,5-dihydro-1H-1,2,3-triazol-3-ium chloride], the IC50 is 19.8 ± 3.02 µg/mL in data set [1]; 61.6 ± 13.1 µg/mL in data set [2]; 5.42 ± 2.52 µg/mL in data set [3]; 16.2 ± 7.37 µg/mL in data set [4]; 18.1 ± 7.04 µg/mL in data set [5]; 12.5 to 36.4 µg/mL in data set [6]. For the same compound, the IC50 in [7] was found to be 23.8 ± 5.36 µg/mL; in [8], 13.1 ± 0.503 µg/mL; in [9] it was 36.4 ± 5.29 µg/mL; in [11], 4.91 ± 1.53 µg/mL. The “cytotoxic activity against MCF-10A, times lower than against cancer cell lines” value in [2] is listed as 1–5 times. Further, the “cytotoxic activity against MCF-10A, times lower than against cancer cells” value in data set [2] is recorded as 6–11 times. In addition, the “Φ0 lipophilicity parameter (−log kw/S)” value in [10] stood at 1.338. For the same compound, the “-S (slope of the regression curve)” value in data set [10] was 2.000.

With `ClCCN1CC[N+](c2ccccc2)=N1.[Cl-]` [2b, 1-(2-Chloroethyl)-3-phenyl-4,5-dihydro-1H-1,2,3-triazol-3-ium chloride], the IC50 in [1] amounted to 50.4 ± 8.08 µg/mL; in data set [3], 44.6 ± 4.37 µg/mL; in data set [4], 48.9 ± 18.7 µg/mL; in [5], 39.4 ± 11.5 µg/mL; in data set [7], 37.9 ± 17.1 µg/mL; in data set [8], 68.5 ± 6.36 µg/mL. Besides, the IC50 in [11] was 40.2 ± 4.29 µg/mL. Besides, the “Φ0 lipophilicity parameter (−log kw/S)” value in data set [10] is given as 1.519. For the same compound, in data set [10], the “log kw (capacity factor of the analyte in pure water)” value was −2.002. Moreover, the “-S (slope of the regression curve)” value in data set [10] was determined as 1.318.

`ClCCN1CC[N+](c2ccc(Cl)cc2)=N1.[Cl-]` [2e, 1-(2-Chloroethyl)-3-(4-chlorophenyl)-4,5-dihydro-1H-1,2,3-triazol-3-ium chloride]: the IC50 was 15.1 ± 2.77 µg/mL in [1]; 49.3 ± 15.5 µg/mL in data set [2]; 7.69 ± 3.17 µg/mL in data set [3]; 31.9 ± 8.14 µg/mL in data set [4]; 12.5 ± 2.23 µg/mL in [5]; 12.5 to 36.4 µg/mL in data set [6]. For the same compound, the IC50 in data set [7] is 14.9 ± 4.66 µg/mL; in data set [8], 13.6 ± 3 µg/mL; in data set [9] it was 30.1 ± 10.2 µg/mL; in data set [11] it was 13.6 ± 3.66 µg/mL. In data set [2], the “cytotoxic activity against MCF-10A, times lower than against cancer cell lines” value is on record as 1–5 times. In addition, the “cytotoxic activity against MCF-10A, times lower than against cancer cells” value in data set [2] is 6–11 times. The “Φ0 lipophilicity parameter (−log kw/S)” value in data set [10] amounted to 1.196. Besides, the “log kw (capacity factor of the analyte in pure water)” value in data set [10] is reported as −3.503. In addition, the “-S (slope of the regression curve)” value in data set [10] is 2.928.

Regarding `CC(=O)c1ccc([N+]2=NN(CCCl)CC2)cc1.[Cl-]` [2a, 3-(4-Acetylphenyl)-1-(2-chloroethyl)-4,5-dihydro-1H-1,2,3-triazol-3-ium chloride], the IC50 turned out to be 45.1 ± 1.65 µg/mL in data set [1]; 80 ± 8.43 µg/mL in data set [2]; 13.4 ± 5.94 µg/mL in data set [3]; 49.3 ± 17.4 µg/mL in data set [4]; 39.4 ± 9.77 µg/mL in [5]; 38.5 ± 12.3 µg/mL in [7]. For the same compound, the values for the half-inhibitory concentration (IC50) in data set [8] and in data set [9] were 66.2 ± 13.4 µg/mL and 89 ± 9.31 µg/mL, respectively. Also, the “Φ0 lipophilicity parameter (−log kw/S)” value in data set [10] was found to be 1.958. For the same compound, the “-S (slope of the regression curve)” value in data set [10] was determined as 0.755.

Consider `O=[N+]([O-])c1ccc([N+]2=NN(CCCl)CC2)cc1.[Cl-]` [2g, 1-(2-Chloroethyl)-3-(4-nitrophenyl)-4,5-dihydro-1H-1,2,3-triazol-3-ium chloride], for which the IC50 stood at 23.9 ± 7.48 µg/mL in [1]; 36.6 ± 9.52 µg/mL in data set [2]; 14.1 ± 7.75 µg/mL in [3]; 47.6 ± 3.42 µg/mL in data set [4]; 29 ± 5.35 µg/mL in data set [5]; 32.1 ± 1.4 µg/mL in data set [7]. Further, the IC50 in [8] was determined as 49.1 ± 14.1 µg/mL; in [9], 34.1 ± 1.35 µg/mL. Also, the “Φ0 lipophilicity parameter (−log kw/S)” value in data set [10] was 2.532. Moreover, the “-S (slope of the regression curve)” value in data set [10] is given as 0.594.

As for `Fc1ccc([N+]2=NN(CCCl)CC2)cc1.[Cl-]` [2i, 1-(2-Chloroethyl)-3-(4-fluorophenyl)-4,5-dihydro-1H-1,2,3-triazol-3-ium chloride], the half-maximal inhibitory concentration (IC50) is 61.4 ± 21.8 µg/mL in data set [1]; 51.4 ± 11.9 µg/mL in data set [3]; 51.3 ± 14.7 µg/mL in data set [5]; 70.2 ± 13.9 µg/mL in data set [7]; 75.6 ± 17.8 µg/mL in [11]. Besides, in [10], the “Φ0 lipophilicity parameter (−log kw/S)” value was 1.824. Moreover, in data set [10], the “log kw (capacity factor of the analyte in pure water)” value was −1.873. Further, the “-S (slope of the regression curve)” value in [10] was 1.027.

For `FC(F)(F)c1cccc([N+]2=NN(CCCl)CC2)c1.[Cl-]` [2d, 1-(2-Chloroethyl)-3-(3-(trifluoromethyl)phenyl)-4,5-dihydro-1H-1,2,3-triazol-3-ium chloride], the IC50 was 16.5 ± 4.14 µg/mL in data set [1]; 32.6 ± 2.79 µg/mL in [2]; 5.59 ± 3.03 µg/mL in data set [3]; 31.7 ± 5.45 µg/mL in data set [4]; 22.7 ± 2.98 µg/mL in data set [5]; 12.5 to 36.4 µg/mL in data set [6]. The IC50 is 14.9 ± 1.08 µg/mL in [7], 24.3 ± 1.22 µg/mL in [8], 30.9 ± 3.15 µg/mL in data set [9] and 17.6 ± 2.29 µg/mL in data set [11]. For the same compound, in data set [2], the “cytotoxic activity against MCF-10A, times lower than against cancer cell lines” value is listed as 1–5 times. Also, in data set [2], the “cytotoxic activity against MCF-10A, times lower than against cancer cells” value is listed as 6–11 times. The “Φ0 lipophilicity parameter (−log kw/S)” value in data set [10] is 1.204. The “log kw (capacity factor of the analyte in pure water)” value in [10] is −3.373. Besides, the “-S (slope of the regression curve)” value in data set [10] was 2.802.

With `CCOC(=O)c1ccc([N+]2=NN(CCCl)CC2)cc1.[Cl-]` [2f, 1-(2-Chloroethyl)-3-(4-(ethoxycarbonyl)phenyl)-4,5-dihydro-1H-1,2,3-triazol-3-ium chloride], the IC50 was determined as 20.9 ± 2.19 µg/mL in data set [1]; 42 ± 17.3 µg/mL in [2]; 6.16 ± 1.76 µg/mL in [3]; 5.59 ± 0.632 µg/mL in data set [4]; 23.5 ± 3.32 µg/mL in data set [5]; 27.8 ± 10.1 µg/mL in data set [7]. Besides, the values for the IC50 in data set [8], in [9] and in data set [11] were 36 ± 7.11 µg/mL, 22.8 ± 10.1 µg/mL and 61.9 ± 24.8 µg/mL, respectively. Also, in data set [2], the “cytotoxic activity against MCF-10A, times lower than against cancer cells” value is 6–11 times. Further, in data set [10], the “Φ0 lipophilicity parameter (−log kw/S)” value amounted to 1.301. In addition, the “-S (slope of the regression curve)” value in data set [10] was determined as 2.259.

For the compound `N.N.[Cl][Pt][Cl]` [cis-platin, reference compound], the “IC50 ± SD” value in data set [1] (MCF-7, 72 h exposure, SRB) is 1.73 ± 0.443 µg/mL; in data set [2] (MCF-10A normal cells, 72 h exposure, SRB), 4.65 ± 1.171 µg/mL; in data set [3] (MV-4-11, 72 h exposure, MTT) it was 0.76 ± 0.184 µg/mL; in data set [4] (HT-29, 72 h exposure, SRB), 3.63 ± 0.715 µg/mL; in [5] (72 h exposure, SRB), 0.37 ± 0.137 µg/mL; in data set [7] (Hep-G2, 72 h exposure, SRB), 0.68 ± 0.147 µg/mL. Moreover, the “IC50 ± SD” value in [8] (JURKAT, 72 h exposure, MTT) was determined as 0.24 ± 0.056 µg/mL; in [9] (Du-145, 72 h exposure, SRB) it was 0.59 ± 0.086 µg/mL; in data set [11] (DAUDI, 72 h exposure, MTT), 1.07 ± 0.208 µg/mL.

The values above are taken from paper PMC6438848 (Saudi Pharmaceutical Journal : SPJ, 2018).
